Calls of active or inactive are those of the source. The rule behind the calls is not given here.
How the values were obtained:
[1] = (§1) Oral bioavailability in Sprague-Dawley rat at 5 mg/kg; type: ADME, organism-based; details: Sprague-Dawley, in vivo
In short: (§2)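 Rats were given a single dose of compound formulated in DMSO/cyclodextrin, either intravenously at 1 mg/kg or orally at 5 mg/kg. Each parameter comes from the matching route arm. Dose-normalized AUC is expressed as h kg ng mL⁻¹ mg⁻¹.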

[2] = (§3) Tmax in Sprague-Dawley rat at 5 mg/kg, po; type: ADME, organism-based; set-up: dose 5 mg/kg, route oral; details: Sprague-Dawley, in vivo; in short: as §2
[3] = (§4) Half life in Sprague-Dawley rat at 5 mg/kg, po; type: ADME, organism-based; set-up: dose 5 mg/kg, route oral; details: Sprague-Dawley, in vivo; in short: as §2
[4] = (§5) Cmax in Sprague-Dawley rat at 5 mg/kg, po; type: ADME, organism-based; set-up: dose 5 mg/kg, route oral; details: Sprague-Dawley, in vivo; in short: as §2
[5] = AUC in Sprague-Dawley rat at 5 mg/kg, po; type: ADME, organism-based; set-up: dose 5 mg/kg, route oral; details: plasma; in short: as §2
[6] = molecular target: T1, Phosphatidylinositol 4-kinase alpha (Homo sapiens, UniProt P42356); test: Competitive inhibition of GST-tagged PI4K-alpha (1 to 2044) (unknown origin) in presence of ATP
[7] = test system: Hepatitis C virus; test: Antiviral activity against Hepatitis C virus genotype 2a expressed in human Huh-7 Lunet cells after 48 hrs by luciferase reporter gene assay; type: functional, organism-based, Hepacivirus hominis; details: for pIC50: huh-7
[8] = test system: Hepatitis C virus; test: Antiviral activity against Hepatitis C virus genotype 1b expressed in ET cells after 48 hrs by luciferase reporter gene assay; type: functional, organism-based, Hepacivirus hominis; details: for pIC50: et
[9] = test system: Hepatitis C virus; test: Antiviral activity against Hepatitis C virus genotype 1a expressed in ET cells after 48 hrs by luciferase reporter gene assay; type: functional, organism-based, Hepacivirus hominis, subtype 1a; details: for pIC50: et
[10] = Inhibition of PI3Kdelta (1 to 1044)/6xHis-tagged p85 (1 to 724) (unknown origin) using diC8-PIP2 as substrate preincubated for 30 mins followed by substrate addition measured after 45 to 60 mins; set-up: species or system Homo sapiens
[11] = Inhibition of PI3Kbeta (1 to 1070)/6xHis-tagged p85 (1 to 724) (unknown origin) using diC8-PIP2 as substrate preincubated for 30 mins followed by substrate addition measured after 45 to 60 mins; set-up: species or system Homo sapiens
[12] = Inhibition of PI3Kalpha (1 to 1068)/6xHis-tagged p85 (1 to 724) (unknown origin) using diC8-PIP2 as substrate preincubated for 30 mins followed by substrate addition measured after 45 to 60 mins; set-up: species or system Homo sapiens
[13] = Inhibition of 6xHis-tagged PI4K-beta (13 to 828) 316 to 330 deletion mutant (unknown origin) using D-myo-phosphatidylinositol as substrate preincubated for 30 mins followed by substrate addition measured after 180 mins by luminescence assay; set-up: species or system Homo sapiens
[14] = molecular target: T1, Phosphatidylinositol 4-kinase alpha; test: Inhibition of GST-tagged PI4K-alpha (1 to 2044) (unknown origin) using D-myo-phosphatidylinositol as substrate preincubated for 30 mins followed by substrate addition measured after 180 mins by luminescence assay
Target sequence in this assay (P42356 whole entry): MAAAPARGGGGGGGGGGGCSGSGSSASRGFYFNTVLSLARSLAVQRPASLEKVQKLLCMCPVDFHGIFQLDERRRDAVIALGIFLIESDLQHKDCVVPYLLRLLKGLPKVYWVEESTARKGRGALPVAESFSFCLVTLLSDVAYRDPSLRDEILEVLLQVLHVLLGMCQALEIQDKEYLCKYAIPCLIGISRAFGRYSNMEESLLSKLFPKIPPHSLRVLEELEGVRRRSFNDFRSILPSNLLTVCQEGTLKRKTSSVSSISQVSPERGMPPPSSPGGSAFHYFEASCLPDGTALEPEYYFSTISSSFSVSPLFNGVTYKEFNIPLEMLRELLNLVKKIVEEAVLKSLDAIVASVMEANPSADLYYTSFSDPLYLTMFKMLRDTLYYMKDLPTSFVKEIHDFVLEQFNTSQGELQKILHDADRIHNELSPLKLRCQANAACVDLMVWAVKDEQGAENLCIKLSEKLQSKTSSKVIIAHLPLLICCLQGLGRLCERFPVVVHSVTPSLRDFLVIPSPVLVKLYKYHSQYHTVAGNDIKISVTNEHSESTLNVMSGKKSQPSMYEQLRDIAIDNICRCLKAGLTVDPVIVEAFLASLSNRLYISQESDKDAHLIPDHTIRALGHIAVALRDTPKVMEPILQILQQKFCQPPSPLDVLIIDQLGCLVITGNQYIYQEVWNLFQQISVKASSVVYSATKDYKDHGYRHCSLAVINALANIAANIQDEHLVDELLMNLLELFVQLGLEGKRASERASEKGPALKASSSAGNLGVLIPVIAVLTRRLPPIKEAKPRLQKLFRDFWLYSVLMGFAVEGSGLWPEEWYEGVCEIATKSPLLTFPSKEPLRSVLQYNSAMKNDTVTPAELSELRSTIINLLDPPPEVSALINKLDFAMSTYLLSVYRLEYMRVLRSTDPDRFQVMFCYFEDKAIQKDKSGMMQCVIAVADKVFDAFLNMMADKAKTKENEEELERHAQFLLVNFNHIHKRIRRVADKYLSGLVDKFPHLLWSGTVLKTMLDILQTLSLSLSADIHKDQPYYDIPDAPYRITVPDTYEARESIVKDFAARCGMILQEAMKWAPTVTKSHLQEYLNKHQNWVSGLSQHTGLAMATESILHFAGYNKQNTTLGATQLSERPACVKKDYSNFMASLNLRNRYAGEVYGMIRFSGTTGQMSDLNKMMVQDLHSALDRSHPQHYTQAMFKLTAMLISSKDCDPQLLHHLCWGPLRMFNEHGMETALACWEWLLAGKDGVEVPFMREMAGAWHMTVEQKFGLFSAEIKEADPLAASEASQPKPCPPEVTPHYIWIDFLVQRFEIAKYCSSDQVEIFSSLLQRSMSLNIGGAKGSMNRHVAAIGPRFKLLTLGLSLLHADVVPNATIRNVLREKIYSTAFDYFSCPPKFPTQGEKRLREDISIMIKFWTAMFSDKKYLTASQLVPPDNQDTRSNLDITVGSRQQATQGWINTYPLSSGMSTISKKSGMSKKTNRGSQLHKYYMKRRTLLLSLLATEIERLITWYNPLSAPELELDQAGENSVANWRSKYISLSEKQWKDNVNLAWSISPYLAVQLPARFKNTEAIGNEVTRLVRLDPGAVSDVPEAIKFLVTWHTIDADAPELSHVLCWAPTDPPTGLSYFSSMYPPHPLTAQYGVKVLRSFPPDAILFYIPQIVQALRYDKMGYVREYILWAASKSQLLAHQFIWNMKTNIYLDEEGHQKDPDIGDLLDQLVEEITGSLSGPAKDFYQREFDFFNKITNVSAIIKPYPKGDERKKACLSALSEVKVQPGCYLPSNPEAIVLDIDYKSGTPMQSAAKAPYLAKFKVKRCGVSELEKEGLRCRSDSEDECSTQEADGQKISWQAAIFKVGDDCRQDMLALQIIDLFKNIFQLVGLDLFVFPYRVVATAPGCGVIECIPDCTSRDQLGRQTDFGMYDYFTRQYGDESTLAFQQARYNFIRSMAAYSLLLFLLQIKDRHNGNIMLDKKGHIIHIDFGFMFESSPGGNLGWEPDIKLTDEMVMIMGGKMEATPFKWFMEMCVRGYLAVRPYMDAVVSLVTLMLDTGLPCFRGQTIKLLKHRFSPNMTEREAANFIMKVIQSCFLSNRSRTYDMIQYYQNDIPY

[15] = molecular target: Phosphatidylinositol 4,5-bisphosphate 3-kinase catalytic subunit gamma isoform (Homo sapiens, UniProt P48736)
[16] = test system: Rattus norvegicus; test: Dose normalized AUC in Sprague-Dawley rat at 5 mg/kg, po; type: ADME, organism-based; set-up: dose 5 mg/kg, route oral; details: in vivo; in short: as §2
[17] = test system: Rattus norvegicus; test: Dose normalized AUC in Sprague-Dawley rat at 1 mg/kg, iv; type: ADME, organism-based; set-up: dose 1 mg/kg, route intravenous; details: in vivo; in short: as §2
[18] = (§6) Volume of distribution at steady state in Sprague-Dawley rat at 1 mg/kg, iv; type: ADME, organism-based; set-up: dose 1 mg/kg, route intravenous; details: Sprague-Dawley, in vivo, read-out: Vdss; in short: as §2
[19] = test system: Rattus norvegicus; test: Half life in Sprague-Dawley rat at 1 mg/kg, iv; type: ADME, organism-based; set-up: dose 1 mg/kg, route intravenous; details: in vivo; in short: as §2
[20] = Clearance in Sprague-Dawley rat at 1 mg/kg, iv; type: ADME, organism-based; set-up: dose 1 mg/kg, route intravenous; details: in vivo; in short: as §2
[21] = Thermodynamic stability of the compound in DMSO assessed as interconversion at 80 degC after 6 days; type: physicochemical; details: 144 h
[22] = Thermodynamic stability of the compound in DMSO assessed as decomposition at 80 degC after 6 days; type: physicochemical; details: 144 h
[23] = test system: Rattus norvegicus; test: as §5; type: ADME, organism-based; set-up: dose 5 mg/kg, route oral; details: in vivo; in short: as §2
[24] = test system: Mus musculus; test: Toxicity in mouse assessed as pathological changes in spleen at 40 mg/kg/day; type: organism-based; details: in vivo
In short: (§7)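 Mouse repeat-dose toxicity study: 40 mg/kg/day given daily for 14 days. Endpoints were morbidity, mortality, test-article-related changes in stomach, thymus and spleen, and clinical pathology parameters.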

[25] = test system: Mus musculus; test: Toxicity in mouse assessed as pathological changes in thymus at 40 mg/kg/day; type: organism-based; details: in vivo; in short: as §7
[26] = test system: Mus musculus; test: Toxicity in mouse assessed as pathological changes in stomach at 40 mg/kg/day; type: organism-based; details: in vivo; in short: as §7
[27] = test system: Mus musculus; test: Toxicity in mouse assessed as mortality at 40 mg/kg/day; type: organism-based; details: in vivo; in short: as §7
[28] = test system: Mus musculus; test: Toxicity in mouse assessed as morbidity at 40 mg/kg/day; type: organism-based; details: in vivo; in short: as §7
[29] = Toxicity in mouse after 14 days; type: organism-based; details: in vivo; in short: as §7
[30] = test system: Rattus norvegicus; test: as §6; type: ADME, organism-based; set-up: dose 1 mg/kg, route intravenous; details: in vivo; in short: as §2
[31] = test system: Rattus norvegicus; test: as §1; type: ADME, organism-based; details: in vivo; in short: as §2
[32] = test system: Rattus norvegicus; test: as §3; type: ADME, organism-based; set-up: dose 5 mg/kg, route oral; details: in vivo; in short: as §2
[33] = test system: Rattus norvegicus; test: as §4; type: ADME, organism-based; set-up: dose 5 mg/kg, route oral; details: in vivo; in short: as §2
[34] = Hepatitis C virus, genotype 1b, ET, 48 h

Sequence of Phosphatidylinositol 4,5-bisphosphate 3-kinase catalytic subunit gamma isoform (P48736 whole entry, canonical isoform): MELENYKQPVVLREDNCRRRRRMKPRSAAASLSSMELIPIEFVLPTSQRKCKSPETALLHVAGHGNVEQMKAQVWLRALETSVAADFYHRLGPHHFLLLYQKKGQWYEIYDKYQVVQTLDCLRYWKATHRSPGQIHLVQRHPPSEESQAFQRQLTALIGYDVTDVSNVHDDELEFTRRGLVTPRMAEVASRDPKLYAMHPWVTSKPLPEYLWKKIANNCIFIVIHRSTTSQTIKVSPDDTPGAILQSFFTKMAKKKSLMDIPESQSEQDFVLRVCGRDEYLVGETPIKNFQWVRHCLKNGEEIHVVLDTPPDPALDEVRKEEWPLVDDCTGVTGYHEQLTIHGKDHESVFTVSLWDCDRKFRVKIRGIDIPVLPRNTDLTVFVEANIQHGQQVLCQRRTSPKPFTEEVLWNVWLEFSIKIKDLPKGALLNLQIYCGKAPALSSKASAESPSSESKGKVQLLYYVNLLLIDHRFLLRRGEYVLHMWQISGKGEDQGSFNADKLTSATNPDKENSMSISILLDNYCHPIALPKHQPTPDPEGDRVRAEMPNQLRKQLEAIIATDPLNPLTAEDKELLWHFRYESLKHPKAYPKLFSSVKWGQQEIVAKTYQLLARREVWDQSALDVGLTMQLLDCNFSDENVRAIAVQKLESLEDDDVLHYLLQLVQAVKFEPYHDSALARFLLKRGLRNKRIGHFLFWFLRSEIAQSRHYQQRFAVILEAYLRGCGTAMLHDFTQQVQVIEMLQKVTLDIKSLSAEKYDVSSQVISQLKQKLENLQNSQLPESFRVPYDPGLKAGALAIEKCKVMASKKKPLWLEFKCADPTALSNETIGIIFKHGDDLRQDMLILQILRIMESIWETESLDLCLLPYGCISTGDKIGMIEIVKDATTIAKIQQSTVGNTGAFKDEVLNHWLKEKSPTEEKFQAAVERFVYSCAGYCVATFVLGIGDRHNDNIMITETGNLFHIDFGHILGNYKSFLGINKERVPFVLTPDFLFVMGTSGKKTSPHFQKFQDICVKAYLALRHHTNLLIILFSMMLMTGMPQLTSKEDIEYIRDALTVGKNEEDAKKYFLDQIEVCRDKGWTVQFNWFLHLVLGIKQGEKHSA

Row | bioavailability [1] | Tmax [2] | half-life [3] | Cmax [4] | AUC [5] | Compound | pIC50 [10] | pIC50 [11] | pIC50 [12] | pIC50 [13] | IC50 [14] | IC50 [15] | AUC/dose [16] | AUC/dose [17] | t1/2 [19] | Cmax [23] | pIC50 [7] | pIC50 [8] | pIC50 [9] | also measured
1 | 38% | 0.67 h | 2.39 h | 1390 ng/mL | 5000 ng·h/mL | COc1ncc(-c2ccc3nc(N)c(-c4ccc(N5CCOCC5)cc4)cc3c2)cc1NS(=O)(=O)c1ccc(F)cc1F | 6.2 | 5 | 5.6 | 5.5 | 39.8 nM | 631 nM |  |  |  |  |  |  |  | inhibition [6]: Active; EC50 ([7]; Hepatitis C virus, genotype 2a, Huh-7, 48 h): 20 nM; EC50 [8, 34]: 3.98 nM; EC50 ([9]; Hepatitis C virus, subtype 1a, ET, 48 h): 31.6 nM
2 | 60% | 6 h | 6.7 h | 3580 ng/mL | 60200 ng·h/mL | COc1ncc(-c2ccc3nc(N)n(-c4ccccc4)c(=O)c3c2)cc1NS(=O)(=O)c1ccc(F)cc1F | 8.2 | 7 | 8.2 | 7.2 | 1.58 nM | 3.98 nM |  |  |  |  |  |  |  | IC50 [8, 34]: 0.501 nM
3 |  |  |  |  |  | COc1ncc(-c2ccc3nc(N)n(-c4ccccc4C(F)(F)F)c(=O)c3c2)cc1S(=O)(=O)Nc1ccc(F)cc1F (atropisomer aS) | 5.6 | 5.1 | 5.6 | 6 | 5.01 nM | 2510 nM | 3626 kg·ng·h/mL/mg | 3695 kg·ng·h/mL/mg | 1.3 h | 1556 ng/mL | 7.9 | 8.6 | 7.9 | Activity [24]: Toxic; Activity [25]: Toxic; Activity [26]: Toxic; Activity [27]: Toxic; Activity [28]: Toxic; MTD at 336 h [29]: 50 mg/kg; Vdss [30]: 0.34 L/kg; F [31]: 98%; Tmax [32]: 4.25 h; t1/2 [33]: 4 h

Row | Compound | bioavailability [1] | Tmax [2] | half-life [3] | Cmax [4] | AUC [5] | pIC50 [10] | pIC50 [11] | pIC50 [12] | pIC50 [13] | IC50 [14] | IC50 [15] | AUC/dose [16] | AUC/dose [17] | t1/2 [19] | Cmax [23] | pIC50 [7] | pIC50 [8] | pIC50 [9] | also measured
4 | COc1ncc(-c2ccc3nc(N)n(-c4ccccc4C(F)(F)F)c(=O)c3c2)cc1S(=O)(=O)Nc1ccc(F)cc1F (atropisomer aR) | > 100% | 3 h | 2.7 h |  |  | 5 | 4.8 | 5.5 | 5.3 | 126 nM | 3160 nM | 9985 kg·ng·h/mL/mg | 7113 kg·ng·h/mL/mg | 3.5 h | 4429 ng/mL | 7.1 | 7.8 | 6.9 | Vd [18]: 0.55 L/kg; clearance [20]: 2.5 mL/min/kg; Stability [21]: Stable; Stability [22]: Stable

Reference: ChEMBL document CHEMBL3120088, “Discovery of selective small molecule type III phosphatidylinositol 4-kinase alpha (PI4KIIIα) inhibitors as anti hepatitis C (HCV) agents” (J Med Chem, 2014)
